Series [1] concerns Leishmania tropica. Nature of the series: Antileishmanial activity against Leishmania tropica MHOM/MA/1988/LEM1314 promastigotes infected in Syrian hamster assessed as reduction in parasite load in foodpad skin at 200 mg administered once daily through oral gavage for 3 weeks starting at week 7 post infection measured 1 week post last dose by qPCR analysis relative to control. The format is functional. Set-up: scale not given: the % may be the effect or the level left. In short, it runs like this:
(§1)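 Hamsters were infected in the footpad and treated daily for 21 days from week 7 post-infection, n = 10/group, and sacrificed 1 week after the last dose. Footpad skin, liver and spleen DNA was assayed by L. tropica-specific TaqMan qPCR (chromosome 29 target), in triplicate with 50 ng DNA per 25 μL reaction. Load was interpolated from Ct on a calibration curve of promastigote DNA, relative to base-ointment controls.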
In general terms: Real-time PCR tracks product formation cycle by cycle.

In series [2] the test system is Leishmania tropica. In words: Antileishmanial activity against Leishmania tropica MHOM/MA/1988/LEM1314 promastigotes infected in Syrian hamster assessed as reduction in parasite load in foodpad skin at 2.5 % administered once daily tropically on footpad for 3 weeks starting at week 7 post infection measured 1 week post last dose by qPCR analysis relative to control. Details: scale not given: the % may be the effect or the level left. The format is functional. The procedure, abridged:
as §1

Series [3] has as its system Syrian golden hamster. Nature of the series: Toxicity in Syrian hamster assessed as diarrhea at 500 mg/kg, po or 5 % administered tropically on footpad for 28 days. The format is organism-based, Mesocricetus auratus. The note with it: in vivo, 672 h.
Series [4] has as its system Syrian golden hamster. Nature of the series: Toxicity in Syrian hamster assessed as mean serum AST levels at 5 % administered tropically on footpad for 28 days (reference value: 83.4 +/- 4.2 U/L). It counts as organism-based, Mesocricetus auratus. The note with it: in vivo, topical_or_ocular, 672 h.
In series [5] the test system is Syrian golden hamster. In words: Toxicity in Syrian hamster infected with Leishmania tropica MHOM/MA/1988/LEM1314 promastigotes assessed as mean serum AST levels at 1 % administered tropically on footpad for 3 weeks starting at week 7 post infection measured 1 week post last dose (reference value: 77.1 +/- 0.9 U/L). The format is organism-based, Mesocricetus auratus. The following applies: in vivo, topical_or_ocular, 168 h.

Series [6] deals with Syrian golden hamster. In words: Toxicity in Syrian hamster assessed as mean serum ALT levels at 500 mg/kg administered through oral gavage for 28 days (reference value: 82.2 +/- 4.8 U/L). The format is organism-based, Mesocricetus auratus. The following applies: in vivo, 672 h.
Series [7] deals with Syrian golden hamster. In words: Toxicity in Syrian hamster infected with Leishmania tropica MHOM/MA/1988/LEM1314 promastigotes assessed as mean serum ALT levels at 200 mg/kg administered through oral gavage for 3 weeks starting at week 7 post infection measured 1 week post last dose (reference value: 81.6 +/- 4.9 U/L). The format is organism-based, Mesocricetus auratus. The note with it: in vivo, 168 h.

Series [8] concerns Syrian golden hamster. Nature of the series: Toxicity in Syrian hamster infected with Leishmania tropica MHOM/MA/1988/LEM1314 promastigotes assessed as mean serum creatinine levels at 2.5 % administered tropically on footpad for 3 weeks starting at week 7 post infection measured 1 week post last dose (reference value: 0.19 mg/dl). The format is organism-based, Mesocricetus auratus. The note with it: in vivo, topical_or_ocular, 168 h.

Series [9] concerns Syrian golden hamster. Nature of the series: Toxicity in Syrian hamster infected with Leishmania tropica MHOM/MA/1988/LEM1314 promastigotes assessed as mean serum creatinine levels at 5 % administered tropically on footpad for 3 weeks starting at week 7 post infection measured 1 week post last dose (reference value: 0.19 mg/dl). The note with it: in vivo, topical_or_ocular, 168 h. The format is organism-based, Mesocricetus auratus.

Series [10] deals with Syrian golden hamster. In words: Toxicity in Syrian hamster infected with Leishmania tropica MHOM/MA/1988/LEM1314 promastigotes assessed as mean serum ALP levels at 200 mg/kg administered through oral gavage for 3 weeks starting at week 7 post infection measured 1 week post last dose (reference value: 14.4 +/- 0.9 U/L). The format is organism-based, Mesocricetus auratus. The note with it: in vivo, 168 h.

The subject of series [11] is Syrian golden hamster. Nature of the series: Toxicity in Syrian hamster infected with Leishmania tropica MHOM/MA/1988/LEM1314 promastigotes assessed as mean serum ALP levels at 2.5 % administered tropically on footpad for 3 weeks starting at week 7 post infection measured 1 week post last dose (reference value: 14.4 +/- 0.9 U/L). It counts as organism-based, Mesocricetus auratus. The following applies: in vivo, topical_or_ocular, 168 h.

The subject of series [12] is Syrian golden hamster. In words: Toxicity in Syrian hamster infected with Leishmania tropica MHOM/MA/1988/LEM1314 promastigotes assessed as mean serum ALP levels at 5 % administered tropically on footpad for 3 weeks starting at week 7 post infection measured 1 week post last dose (reference value: 14.4 +/- 0.9 U/L). It counts as organism-based, Mesocricetus auratus. The following applies: in vivo, topical_or_ocular, 168 h.

Series [13] relates to Syrian golden hamster. In words: Toxicity in Syrian hamster assessed as urea levels at 5 % administered tropically on footpad for 28 days (reference value: 33.2 +/- 2.8 mg/dl). It counts as organism-based, Mesocricetus auratus. The following applies: in vivo, topical_or_ocular, 672 h.
Series [14] deals with Syrian golden hamster. Nature of the series: Toxicity in Syrian hamster infected with Leishmania tropica MHOM/MA/1988/LEM1314 promastigotes assessed as urea levels at 200 mg/kg administered through oral gavage for 3 weeks starting at week 7 post infection measured 1 week post last dose (reference value: 32.5 +/- 0.8 mg/dl). It counts as organism-based, Mesocricetus auratus. The following applies: in vivo, 168 h.

The test system of series [15] is Syrian golden hamster. Nature of the series: Toxicity in Syrian hamster assessed as spleen weight at 500 mg/kg administered through oral gavage for 28 days (reference value: 179.4 +/- 19.8 mg). It counts as organism-based, Mesocricetus auratus. The note with it: in vivo, 672 h.
Series [16] has as its system Syrian golden hamster. Nature of the series: Toxicity in Syrian hamster infected with Leishmania tropica MHOM/MA/1988/LEM1314 promastigotes assessed as spleen weight at 200 mg/kg administered through oral gavage for 3 weeks starting at week 7 post infection measured 1 week post last dose (reference value: 178.8 +/- 1.2 mg). The format is organism-based, Mesocricetus auratus. The note with it: in vivo, 168 h.

Series [17] relates to Syrian golden hamster. Nature of the series: Toxicity in Syrian hamster infected with Leishmania tropica MHOM/MA/1988/LEM1314 promastigotes assessed as spleen weight at 1 % administered tropically on footpad for 3 weeks starting at week 7 post infection measured 1 week post last dose (reference value: 178.8 +/- 1.2 mg). It counts as organism-based, Mesocricetus auratus. The note with it: in vivo, topical_or_ocular, 168 h.

The test system of series [18] is Syrian golden hamster. In words: Toxicity in Syrian hamster infected with Leishmania tropica MHOM/MA/1988/LEM1314 promastigotes assessed as spleen weight at 5 % administered tropically on footpad for 3 weeks starting at week 7 post infection measured 1 week post last dose (reference value: 178.8 +/- 1.2 mg). It counts as organism-based, Mesocricetus auratus. The following applies: in vivo, topical_or_ocular, 168 h.

The test system of series [19] is Syrian golden hamster. In words: Toxicity in Syrian hamster infected with Leishmania tropica MHOM/MA/1988/LEM1314 promastigotes assessed as liver weight at 5 % administered tropically on footpad for 3 weeks starting at week 7 post infection measured 1 week post last dose (reference value: 3.3 +/- 0.2 g). It counts as organism-based, Mesocricetus auratus. The note with it: in vivo, topical_or_ocular, 168 h. The procedure, abridged: (§2)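 Infected hamsters were treated daily for 21 days from week 7 post-infection (ointment 1–5%, 200 mg/kg gavage, or intralesional meglumine antimoniate 2 mg SbV/kg). Clinical signs and body weight were monitored during treatment and a 7-day follow-up. After sacrifice, liver and spleen were weighed and serum ALP, ALT, creatinine, urea and AST were measured with kits, compared with untreated infected animals.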

For series [20], the system named is Syrian golden hamster. In words: Toxicity in Syrian hamster assessed as change in body weight at 500 mg/kg, po or 5 % administered tropically on footpad for 28 days. It counts as organism-based, Mesocricetus auratus. The note with it: in vivo, 672 h.
Series [21] deals with Syrian golden hamster. In words: Toxicity in Syrian hamster infected with Leishmania tropica MHOM/MA/1988/LEM1314 promastigotes assessed as stress at 200 mg/kg administered through oral gavage for 3 weeks starting at week 7 post infection measured during compound dosing or measured 1 week post last dose. The following applies: in vivo, 168 h. It counts as organism-based, Mesocricetus auratus. In short, it runs like this: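 Infected hamsters (footpad, 3 × 10^7 promastigotes) were gavaged daily for 21 days from week 7 post-infection at 200 mg/kg in olive oil, n=10.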

Series [22] deals with Syrian golden hamster. Nature of the series: Toxicity in Syrian hamster infected with Leishmania tropica MHOM/MA/1988/LEM1314 promastigotes assessed as footpad edema at 200 mg/kg administered through oral gavage for 3 weeks starting at week 7 post infection measured during compound dosing or measured 1 week post last dose. It counts as organism-based, Mesocricetus auratus. The note with it: in vivo, 168 h. The procedure, abridged:
as §2

In series [23] the test system is Leishmania tropica. In words: Antileishmanial activity against Leishmania tropica MHOM/MA/1988/LEM1314 promastigotes infected in Syrian hamster assessed as reduction in parasite load in spleen at 1 % administered once daily tropically on footpad for 3 weeks starting at week 7 post infection measured 1 week post last dose by qPCR analysis relative to control. The format is functional. The procedure, abridged:
as §1

The source made the active and inactive calls. No cut-off for these calls is given here.

Among the data in ChEMBL document CHEMBL3872233, “Topical Treatment of Leishmania tropica Infection Using (-)-α-Bisabolol Ointment in a Hamster Model: Effectiveness and Safety Assessment” (J Nat Prod, 2016) are Activity values, retold here.

Regarding `CC(C)=CCC[C@](C)(O)[C@@H]1CC=C(C)CC1` [LEVOMENOL], the Activity with Leishmania tropica [1] is 74%; in the series with Leishmania tropica [2], 83%; with Syrian golden hamster [3] it was “Non-Toxic”; in the series with Syrian golden hamster [4], 83.4 U/L; with Syrian golden hamster [5], 82.2 U/L; in the series with Syrian golden hamster [6], 82.6 U/L. For the same compound, the Activity with Syrian golden hamster [7] came to 81.6 U/L; in the series on Syrian golden hamster [8], 0.21 mg/dL; in the series with Syrian golden hamster [9], 0.18 mg/dL; in the series with Syrian golden hamster [10] it was 12.9 U/L; in the series on Syrian golden hamster [11], 13.3 U/L; in the series with Syrian golden hamster [12] it was 14.7 U/L. The Activity in the series with Syrian golden hamster [13] turned out to be 33.9 mg/dL; in the series with Syrian golden hamster [14], 34.4 mg/dL; in the series on Syrian golden hamster [15] it was 181.2 mg; in the series with Syrian golden hamster [16], 177.3 mg; in the series on Syrian golden hamster [17], 175.3 mg; in the series on Syrian golden hamster [18] it was 193.1 mg. In addition, the Activity with Syrian golden hamster [19] was 3.2 g; with Syrian golden hamster [20], “Non-Toxic”; with Syrian golden hamster [21], “Non-Toxic”; in the series on Syrian golden hamster [22] it was “Non-Toxic”. Besides, the outcome with Leishmania tropica [23] was Active.
